Results: PubChem BioAssay AID651740 (Broad Institute, 2012)
About 1,200 (21%) of roughly 5,600 compounds were called active. Not shown: some 3% with an inconclusive outcome.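 The calls were made as follows: active = mean inhibition above about 95%, with at least 55% of replicates also reaching it (limit read from the data); inconclusive = meets just one of the two conditions; inactive = meets neither condition.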 A selection follows.

Assay: Trypanosoma cruzi growth blockers in host fibroblasts – NIH3T3 host cells, beta-gal parasites, cherry-pick, set 2, confirmation (AID 651740);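 also: plate controls were neutral control median for no effect and positive control median for full effect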
Conditions: T. cruzi beta-gal in NIH3T3, GalScreen luminescence, 90 h; at 2.09 µM; active compounds read high
Procedure, shortened: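 Material: T. cruzi Tulahuen C4 (beta-gal) in NIH/3T3 cells; input: 5,000 host cells per well; incubation: ≥90 h co-culture with compound, 60 min detection reagent; signal: luminescence, GalScreen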

| SMILES | inhibition |
| --- | --- |
| C/C=C/c1ccc([C@H]2[C@H](CO)N3CCCCN(C(=O)Cc4ccncc4)C[C@@H]23)cc1 | 82.3% (inactive) |
| COc1ccc(C#Cc2ccc([C@H]3[C@H](CO)N4CCCCN(C(=O)Cc5ccccc5)C[C@@H]34)cc2)cc1 | 111% (active) |
| O=C(Cc1ccccn1)N1CCCCN2[C@@H](CO)[C@@H](c3ccc(C#Cc4ccccc4)cc3)[C@@H]2C1 | 56.8% (inactive) |
| COc1ccc(-c2ccc([C@H]3[C@H](CO)N4CCCCN(C(=O)Cc5ccncc5)C[C@@H]34)cc2)cc1 | 66.4% (inactive) |
| O=C(Cc1cccnc1)N1CCCCN2[C@@H](CO)[C@H](c3ccc(C#CC4CCCC4)cc3)[C@@H]2C1 | 46.3% (inactive) |
